This note sets out measurements from PubChem BioAssay AID602212 (Southern Research Specialized Biocontainment Screening …, 2012).

Calls of active or inactive are those of the source.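 Rule for the calls: active = inhibition of 30% or more at any tested concentration; inactive = the rest.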

The subject of the assay is M18 aspartyl aminopeptidase (Plasmodium falciparum 3D7). In words: PfM18AAP enzyme inhibitors, dose response, counter-screen for PfM1 aminopeptidase inhibitor project, biochemical, QFRET fluorogenic substrate, set 2 (AID 602212). The conditions noted are these: recombinant PfM18AAP, H-Glu-NHMec fluorogenic cleavage; series mostly up to 100 µM. In short, it runs like this: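 Test system: recombinant PfM18AAP enzyme / Input: enzyme at 5 µg/mL final / Replication: triplicate / Detection: fluorescence at 370/460 nm / Compound: 10-point twofold dilution series, 100 down to 0.2 µM / Incubation: 90 min reaction at room temperature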
In general terms: A counterscreen serves to expose hits that act by an unwanted route or on another target.
For the compound `O=C(NCc1ccccc1)C1CCN(S(=O)(=O)c2ccc(Br)s2)CC1`, the result was inactive.
In the case of `O=C(NCc1ccc(F)cc1)C1CCN(S(=O)(=O)c2ccc(Br)s2)CC1`, the outcome was inactive.
Then `CC[C@H](C)[C@H](NC(=O)c1ccc(C(C)(C)C)cc1)C(=O)NCc1ccc2c(c1)OCO2`, with “inactive”.
To `CC[C@H](C)[C@H](NS(=O)(=O)c1ccc(Br)s1)C(=O)NCc1ccc(Cl)cc1` belongs “inactive”; to `CC[C@H](C)[C@H](NC(=O)c1ccc(C(C)(C)C)cc1)C(=O)NCc1ccc(Cl)cc1`, “inactive”.
Then `O=C(NCc1ccc2c(c1)OCO2)C1CCN(S(=O)(=O)c2ccc(Br)s2)CC1`, with “inactive”.
In the case of `O=C(NCc1ccc(Cl)cc1)C1CCN(S(=O)(=O)c2ccc(Br)s2)CC1`, the outcome was inactive.
For `CC[C@H](C)[C@H](NS(=O)(=O)c1ccc(Br)s1)C(=O)NCc1ccc2c(c1)OCO2`, the outcome was inactive.
